According to ChEMBL document CHEMBL5104216, “Fragment-Sized Thiazoles in Fragment-Based Drug Discovery Campaigns: Friend or Foe?” (ACS Med Chem Lett, 2022):

Columns and labels:
[1] = molecular target: Replicase polyprotein 1ab (Severe acute respiratory syndrome coronavirus 2) (UniProt P0DTD1); assay: Inhibition of recombinant SARS-CoV-2 3CLpro expressed in Escherichia coli NiCo21(DE3) assessed as residual activity at 500 uM using DABCYL-KTSAVLQSGFRKME-EDANS as substrate preincubated for 30 mins followed by substrate addition and measured by FRET assay relative to control
Outline: (§1)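 Kinetic fluorescence read-out of cleavage of a FRET substrate carrying a DABCYL–EDANS pair. Compounds were tested at 500–625 μM, and <50% residual activity was taken as the activity threshold. To exclude false positives, absorbance at the excitation and emission wavelengths and autofluorescence of the compounds were measured.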

[2] = Redox activity of compound assessed as redox index at 100 uM in presence of 1 mM DTT measured by HRP-PR assay; format: physicochemical
Outline: (§2)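 H2O2 from redox cycling, with or without DTT, detected with horseradish peroxidase-phenol red (HRP-PR).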

[3] = molecular target: UDP-N-acetylglucosamine 1-carboxyvinyltransferase (Escherichia coli K-12) (UniProt P0A749); assay: Inhibition of recombinant Escherichia coli MurA assessed as residual activity at 500 uM using UDP-N-acetylglucosamine as substrate preincubated for 30 mins followed by substrate addition and measured by malachite green based colorimetric assay relative to control
Outline: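 E. coli MurA at 500–625 μM with 30 min preincubation before substrate addition. Malachite green colorimetric read-out. Activity threshold was <50% residual activity.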

[4] = Redox activity of compound assessed as redox index at 10 uM measured by resazurin assay; format: physicochemical
Outline: (§3)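 Free radicals formed by redox cycling with DTT detected with resazurin by fluorimetric read-out. Spectral interference checked.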

[5] = molecular target: Replicase polyprotein 1ab (Severe acute respiratory syndrome coronavirus 2) (UniProt P0DTD1); assay: Inhibition of recombinant SARS-CoV-2 3CLpro expressed in Escherichia coli NiCo21(DE3) assessed as residual activity at 500 uM using DABCYL-KTSAVLQSGFRKME-EDANS as substrate preincubated for 30 mins in presence of 1mM DTT followed by substrate addition and measured by FRET assay relative to control; outline: as §1
[6] = Thiol reactivity of compound measured by TNB2- assay; format: physicochemical
Outline: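 Reactivity toward the thiol surrogate TNB2– in a nonproteinaceous setting without TCEP. Reversibility tested by adding TCEP and checking that absorbance was restored.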

[7] = molecular target: UDP-N-acetylglucosamine 1-carboxyvinyltransferase (Escherichia coli K-12) (UniProt P0A749); assay: Inhibition of recombinant Escherichia coli MurA assessed as residual activity at 500 uM using UDP-N-acetylglucosamine as substrate preincubated for 30 mins in presence of 1 mM DTT followed by substrate addition and measured by malachite green based colorimetric assay relative to control
[8] = Redox activity of compound assessed as redox index at 100 uM in presence of 100 uM TCEP measured by H2DCFDA assay; format: physicochemical
Outline: (§4)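 Reactive oxygen species, with or without the reducing agent TCEP, detected with the fluorescent probe H2DCFDA. Compound spectral interference (autofluorescence) checked under the assay conditions.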

[9] = Aqueous stability of the compound at pH 7.4 measured after 60 mins by spectrophotometric analysis; format: physicochemical; details: buffer, pH 7.4, 1 h
Outline: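 Followed by spectrophotometry as changes in the compound absorption spectrum over time in 50 mM Tris-HCl pH 7.4, 0.5 mM EDTA, read after 60 min in 96-well microplate format. Compounds with low absorbance were not evaluated.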

[10] = Redox activity of compound assessed as redox index at 100 uM measured by HRP-PR assay; format: physicochemical; outline: as §2
[11] = molecular target: D-alanine--D-alanine ligase B (Escherichia coli K-12) (UniProt P07862); assay: Inhibition of recombinant Escherichia coli DdlB assessed as residual activity at 500 uM using D-alanine as substrate incubated for 20 mins and measured by malachite green based colorimetric assay relative to control
Outline: (§5)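 Screened at 500–625 μM with malachite green colorimetric read-out. Activity threshold was <50% residual activity.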

[12] = Redox activity of compound assessed as redox index at 1 uM measured by resazurin assay; format: physicochemical; outline: as §3
[13] = tested on: Mycobacterium tuberculosis; assay: Inhibition of Mycobacterium tuberculosis MetAP1a assessed as residual activity at 625 uM using L-methionine 7-amido-4-methylcoumarin as fluorogenic substrate and measured by fluorescence based assay
Outline: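 Kinetic fluorescence assay in which the enzyme hydrolyses L-methionine 7-amido-4-methylcoumarin to fluorescent 7-amino-4-methylcoumarin. Compounds were tested at 500–625 μM, and activity was called at <50% residual activity. Spectral interference was checked by measuring absorbance at the excitation and emission wavelengths and compound autofluorescence.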

[14] = molecular target: UDP-N-acetylglucosamine 1-carboxyvinyltransferase (Escherichia coli K-12) (UniProt P0A749); assay: Inhibition of recombinant Escherichia coli MurA assessed as residual activity at 500 uM using UDP-N-acetylglucosamine as substrate and measured by malachite green based colorimetric assay relative to control; outline: as §5
[15] = Redox activity of compound assessed as redox index at 100 uM measured by H2DCFDA assay; format: physicochemical; outline: as §4
[16] = Thiol reactivity of compound at 100 uM measured by DTNB assay; format: physicochemical

UDP-N-acetylglucosamine 1-carboxyvinyltransferase (Escherichia coli K-12), sequence (P0A749 whole entry): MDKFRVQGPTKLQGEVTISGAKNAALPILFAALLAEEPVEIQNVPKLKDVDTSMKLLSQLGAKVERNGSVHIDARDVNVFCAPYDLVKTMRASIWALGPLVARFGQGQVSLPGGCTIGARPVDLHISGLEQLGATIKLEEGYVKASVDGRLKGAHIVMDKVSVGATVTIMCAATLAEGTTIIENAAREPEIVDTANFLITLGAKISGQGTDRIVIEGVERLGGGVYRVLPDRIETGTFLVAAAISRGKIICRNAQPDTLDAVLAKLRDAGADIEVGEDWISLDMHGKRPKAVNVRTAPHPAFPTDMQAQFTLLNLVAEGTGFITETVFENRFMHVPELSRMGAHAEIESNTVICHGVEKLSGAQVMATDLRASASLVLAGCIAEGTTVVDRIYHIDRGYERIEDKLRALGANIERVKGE

SMILES | Activity [1] | Activity_index [2] | Activity [3] | Activity_index [4] | Activity [5] | Activity [6] | Activity [7] | Activity_index [8] | Stability [9] | Activity_index [10] | Activity [11] | Activity_index [12] | Activity [13] | Activity [14] | Activity_index [15] | Activity [16]
COC(=O)CC(=O)Nc1ncc(C#N)s1 | -4.7% | 1 | 5.8% | 1 | 86.3% | Active | 112% | 1 | Stable | 1 | 88% | 0.9 | 92.6% | 29.7% | 0.9 | –
N#Cc1cnc(Br)s1 | 101% | 1 | 94.3% | 1 | 75.5% | Active | 100% | 0.8 | Stable | 1 | 94% | 0.9 | 128% | 96% | 1 | –
Cc1nc(CCl)cs1 | 96.8% | 1 | 48.4% | 0.9 | 90.9% | Active | 112% | 0.8 | – | 1 | 100% | 0.9 | 124% | 89.6% | 1 | Active
O=S(=O)(Cc1ccccc1)Nc1nccs1 | 20% | 1 | 0% | 2 | 82.8% | Active | 94% | 10.2 | Stable | 0.8 | 93% | 1 | 45.2% | 0% | 22.2 | –
Cc1cnc(N)s1 | 88% | 1 | 85.2% | 0.9 | 79.8% | Active | 94.6% | 1.3 | Stable | 1 | 92% | 1 | 118% | 95.2% | 1.3 | –
CCOC(=O)c1sc(Br)nc1C | 91.6% | 1 | 9.1% | 0.9 | 85.8% | Active | 103% | 1.3 | Unstable | 1 | 93% | 0.9 | 115% | 19.5% | 1.3 | –
Brc1nncs1 | 5.1% | 1 | 143% | 0.9 | 78.3% | Active | 114% | 1.2 | – | 1 | 93% | 0.9 | 106% | 47% | 1 | –
